Experimental data taken from the RNAGym collection of RNA variant scans (doi:10.1101/gad.245936.114).
Fewer inactive variants are shown than the library holds.

B1: tRNA (parent)
chain: CUCUCGGUAGCCAAGUUGGUUUAAGGCGCAAGACUUUAAUUUAUCACUACGAAAUCUUGAGAUCGGGCGUUCGACUCGCCCCCGGGAGAUUUUUUCCUCGAGCAA

Variants of: B1
Test: nonsense suppression (GFP-seq) (ratio to wild type); higher = more function; SUP4oc tRNA, yeast GFP reporter sort-seq
Summary of the method: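 Yeast were grown in raffinose/galactose medium with 80 mg/L adenine, each strain bearing a genome-integrated ochre-suppressor tRNA variant from a ~3% random-mutation library, a galactose-driven GFP ochre reporter, and RFP. After sorting into GFP/RFP bins, every bin was sequenced on an Illumina platform at phred ≥30. The GFPSEQ value, a measure of nonsense suppression, is the weighted bin median GFP/RFP relative to the unmutated parent tRNA, using each variant's estimated cell share per bin as the weight. Only variants with ≥100 reads and ≥30 cells were included.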

**Q.** For CUCUCUGUAGUCUAGUUGGUUUAAGGCGCAAGACUUUAAUUUAUCACUACGAAAUCUUGAGAUCGGGCGUUCGACUCGCCCCCGGGAGAUUUUUUCCUCGAGCAA, which nonsense suppression is on record?
**A.** The nonsense suppression was ≤ 0.026.

**Q.** Which nonsense suppression does the source give for CUCUCUGUAGCCAAGUUGGUUUAAGGCGCAAGACUUUAAUUUAUCACUACGAAAUCUUGAGAUCGGGCGUUCGACUCGCCCACGGGUGAUUUUUUCCUCGAGCAA here?
**A.** Its nonsense suppression is ≤ 0.026.

**Q.** Which nonsense suppression does the source give for CUCUCUGUAGCCAAGUUGGUUUAAGGCGCAAGACUUUAAUUUAUCACUACGAAAUCUUGAGAUCGGGCGUUCGACUCGCCACCGGGAGAUUUUUUCCUCGAGCAA here?
**A.** Its nonsense suppression is ≤ 0.026.

**Q.** Which nonsense suppression does the source give for CUCUCUCUAGCCAAGUUGGUUUAAGGCGCAAGUCUUUAAUUUAUCACUACGAAAUCUUGAGAUCGGGCGUUCGACUCGCCCCCGGGAGAUUUUUUCCUCGAGCAA here?
**A.** Its nonsense suppression is ≤ 0.026.

**Q.** Which nonsense suppression does the source give for CUCUCUGUAGCCAAGUUGGUUUAAGGCGCAAGACUUUAAUUUAUCACUACGAAAUCUUGAGAUCGGGCGUUCGACUCGCCCCGGGGAGAUUUUUUCCUCGAGCAA here?
**A.** The nonsense suppression was 0.923.

**Q.** For CUCUCCGUAGCCAAGUUGGUUUAAGGCGCAAGACGUUAAUUUAUCACUACGAAAUCUUGAGAUCGGGCGUUCGACUCGCCCCCGGGAGAUUUUUUCCUCGAGCAA, which nonsense suppression is on record?
**A.** The nonsense suppression was ≤ 0.026.

**Q.** With CUCUCUGUAGCCAAGUUGGUUUAAGGCGCAAGACUUUAAUUUAUCACUACGAAAUCUUGAGAUCGGGCGUUCGACUCGCUCCCGGGAGAUUUUUUCCUCGAGCAA as the variant, how does the nonsense suppression read?
**A.** Its nonsense suppression is ≤ 0.026.

**Q.** With CUCUCUGUAGCCAAGUUGGUUUAAGGCGCAAGACUUUAAUUUAUCACUACGAAAUCUUGAGACCGGGCGUUCGACUCGCCCCCGGGAGAUUUUUUCCUCGAGCAA as the variant, how does the nonsense suppression read?
**A.** The nonsense suppression was ≤ 0.026.

**Q.** With CUCUCUGUAGCCAAGUUGGUUUAAGGCGCAAGACUUUAAUUUAUCACUACGAAAUCUGGAGAUCGGGCGUUCGACCCGCGCCCGGGAGAUUUUUUCCUCGAGCAA as the variant, how does the nonsense suppression read?
**A.** Its nonsense suppression is ≤ 0.026.

**Q.** With CUCUCCGUAGCGAAGUUGGUUUAAGGCGCAAGACUUUAAUUUAUCACUACGAAAUCUUGAGAUCGGGCGUUGGAUUCGCCCCCGCGAGAUUUUUUCCUCGAGCAA as the variant, how does the nonsense suppression read?
**A.** Its nonsense suppression is ≤ 0.026.

**Q.** For CUCUCUGUAGCCAAGUGGGUUUAAGGCGCAAGACUUUAAUUUAUCACUACGAAAUCUUGAGAUCGGGCGUUCGACUCGCCCCAGGGAGAUUUUUUCCUCGAGCAA, which nonsense suppression is on record?
**A.** Its nonsense suppression is 1.15.

**Q.** Which nonsense suppression does the source give for CUCUCCGUAGCCAAGUUGGUUUAAGGCGCAAGAGUUUAAUUUAUCACUACGAAUUCUUGAGAUCGGGCGUUCGACUCGCCCCCGGGAGAUUUUUUCCUCGAGCAA here?
**A.** Its nonsense suppression is ≤ 0.026.

**Q.** With CUCUCCGUAGCCAAGUUGGGUUAAGGCGCAAGACUUUAAUUUAUCACUACGAAAUCUUGAGAUCGGGCGUUCGACUCGCCCCCGGGAGAUUUUUUCCUCGAGCAA as the variant, how does the nonsense suppression read?
**A.** The nonsense suppression was ≤ 0.026.

**Q.** Which nonsense suppression does the source give for CUCUCCGUAGCCAAGUUGGAUUAAGGCGCAAGACUUUAAUUUAUCACUACGAAAUCUUGAGAUCGGGCGUUCGACUCGCCCCCGGGAGAUUUUUUCCUCGAGCAA here?
**A.** The nonsense suppression was ≤ 0.026.

**Q.** Which nonsense suppression does the source give for CUCUCCGUAGCCAAGUUGGUUUAAGGCGCAAGACUUUAAUUUAUCACUACGAAAUCCUGAGAUCAGACGUUCGCCUCCCCCCCGGGAGAUUUUUUCCUCGAGCAA here?
**A.** Its nonsense suppression is ≤ 0.026.

**Q.** For CUCUCUGUAGCCAAGUUGGUUUAAGGCGCAAGACUUUAAUUUAUCACUACGAAAUCAUGAGAUCGGGCGUUCGACUCGCCCCCGGGAGAUUUUUUCCUCGAGCAA, which nonsense suppression is on record?
**A.** The nonsense suppression was ≤ 0.026.

**Q.** Which nonsense suppression does the source give for CUCUCUGUAGCCAAGUUGGUUUAAGGCGCAAGACUUUAAUUUAUCACUACGAAAUCUUGAGAGCGGGCGUCCGACUCGCCCCCGUGAGCUUUUUUCCUCGAGCAA here?
**A.** Its nonsense suppression is ≤ 0.026.

**Q.** For CUCUCCGUAGCCAAGAUGGUUUAAGGCGCAAGACUUUAAUUUAUCACUACGAAAUGCCGAGAUCGGGCGUCCGACUCGCCCCCGGGAGAUUUUUUCCUCGAGCAA, which nonsense suppression is on record?
**A.** The nonsense suppression was ≤ 0.026.

**Q.** With CUCUCCGUAGCCAAGUUGGUUUAAGGCGCAAGACUUUAAUUUAUCACUACGAAAUCUUGAGAUCGGGCGUUCGACUGGCCCCCGGGAGAUUUUUUCCUCGAGCAA as the variant, how does the nonsense suppression read?
**A.** The nonsense suppression was ≤ 0.026.

**Q.** Which nonsense suppression does the source give for CUCUCUGUUGCCAAGUUGGUUUAAGGCGCAAGACUUUAAUUUAUCACUACGAAAUCUUGAGAUCGGGCGUUCGACUCGCCCCCGGGAGAUUUUUUCCUCGAGCAA here?
**A.** The nonsense suppression was 0.0343.

**Q.** Which nonsense suppression does the source give for CUCUCCGUAGCCAAGUUGGUUUAAGGCGCAAGACUUUAAUUUAUCACUACGAAAUCUUGAGAUCGGGCGUACGACUCGCCCCCGGGAGAUUUUUUCCUCGAGCAA here?
**A.** Its nonsense suppression is ≤ 0.026.

**Q.** With CUCUCUGUAGCCAAGCCGUUUUAAGGCGCAAGACUUUAAUUUAUCACUACGAAAUCUUGAGAUCGGGCGUUCGACUCGCCCCCGGGAGAUUUUUUCCUCGAGCAA as the variant, how does the nonsense suppression read?
**A.** Its nonsense suppression is ≤ 0.026.

**Q.** With CUCUCUGUAGCCAAGUUGGAUUAAGGCGCAAGACUUUAAUUUAUCACUACGAAAUCUUGAGAUCGGGCGUUCGACUCGCCCCGGGGAGAUUUUUUCCUCGAGCAA as the variant, how does the nonsense suppression read?
**A.** Its nonsense suppression is 0.186.

**Q.** Which nonsense suppression does the source give for CUCUCCGUAGCCAAAUUGGUUUAAGGCGCAAGACUUUAAUUUAUCACUACGAAAUCUUGAGAUCGGGCGUUCGACUCGCCCCCGGGAGAUUUUUUCCUCGAGCAA here?
**A.** Its nonsense suppression is ≤ 0.026.

**Q.** With CUCUCUGUAGCCAAGUCGGUUUAAGGCUCAAGACUUUAAUUUAUCACUACGAAACCUUGAGAUCGGGCUUUCGACUCGCCCCCGGGAUAUUUUUUCCUCGAGCAA as the variant, how does the nonsense suppression read?
**A.** Its nonsense suppression is ≤ 0.026.

**Q.** Which nonsense suppression does the source give for CUCUCUGUAGCCAAGGUGGUUUAAGGCGCAAGACUUUAAUUUAUCACUACGAAAUCUUAAGAUCGGGCGUUCGACUCACCCCCGGGAGAUUUUUUCCUCGAGCAA here?
**A.** The nonsense suppression was ≤ 0.026.

**Q.** Which nonsense suppression does the source give for CUCUCUGUAGCCAAGUUGGUUUAAGGCGCAAGACUUUAAUUUAUCACUACGAAAUCUUGGAAUCCGGCGUUCGACUCGCCCCCGGGAGAUUUUUUCCUCGAGCAA here?
**A.** The nonsense suppression was ≤ 0.026.
